Measurements taken from ChEMBL document CHEMBL1155099, “Natural products in parallel synthesis: triazole libraries of nonactic acid” (2008).
The source made the active and inactive calls.

What was measured:
Type in all cases: functional, organism-based
[1] = tested on: Candida albicans; experiment: Antifungal activity against Candida albicans at 1 mM by almar blue dye reduction assay
In short: (§1)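 Single-point primary screen at 1 mM using Alamar Blue dye reduction as the growth read-out.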

[2] = tested on: Saccharomyces cerevisiae; experiment: Antifungal activity against Saccharomyces cerevisiae at 1 mM by almar blue dye reduction assay; in short: as §1
[3] = tested on: Cryptococcus neoformans; experiment: Antifungal activity against Cryptococcus neoformans at 1 mM by almar blue dye reduction assay; in short: as §1
[4] = tested on: Bacillus subtilis; experiment: Antibacterial activity against Bacillus subtilis at 1 mM by almar blue dye reduction assay; in short: as §1
[5] = tested on: Staphylococcus aureus; experiment: Antibacterial activity against Staphylococcus aureus at 1 mM by almar blue dye reduction assay; in short: as §1
[6] = tested on: Bacillus cereus; experiment: Antibacterial activity against Bacillus cereus at 1 mM by almar blue dye reduction assay; in short: as §1
[7] = tested on: Pseudomonas aeruginosa; experiment: Antibacterial activity against Pseudomonas aeruginosa at 1 mM by almar blue dye reduction assay; in short: as §1
[8] = tested on: Bacillus anthracis; experiment: Antibacterial activity against Bacillus anthracis at 1mM by almar blue dye reduction assay
[9] = tested on: Escherichia coli; experiment: Antibacterial activity against Escherichia coli at 1 mM by almar blue dye reduction assay; in short: as §1

Measured: Activity

C[C@H](C[C@@H]1CC[C@H]([C@@H](C)C(=O)N(C)Cc2ccccc2)O1)n1cc(C#Cc2ccc(Oc3ccccc3)cc2)nn1
inactive: all assays above

C[C@H](C[C@@H]1CC[C@H]([C@@H](C)C(=O)N2CCCC2)O1)n1cc(C#CCN2CCN(c3ccccc3)CC2)nn1
inactive: all assays above

CCN(CC)C(=O)[C@H](C)[C@H]1CC[C@@H](C[C@@H](C)n2cc(C#CCNCCOC)nn2)O1
inactive: all assays above

CCN(CC)C(=O)[C@H](C)[C@H]1CC[C@@H](C[C@@H](C)n2cc(C#CCN3CCN(c4ccccc4)CC3)nn2)O1
inactive: all assays above

CCN(CC)C(=O)[C@H](C)[C@H]1CC[C@@H](C[C@@H](C)n2cc(C#CCCCC#N)nn2)O1
inactive: all assays above

CC(C)NC(=O)[C@H](C)[C@H]1CC[C@@H](C[C@@H](C)n2cc(C#Cc3ccc(C(F)(F)F)cc3)nn2)O1
inactive: all assays above

CCN(CC)C(=O)[C@H](C)[C@H]1CC[C@@H](C[C@@H](C)n2cc(C#CCC3CCCC3)nn2)O1
inactive: all assays above

C[C@H](C[C@@H]1CC[C@H]([C@@H](C)C(=O)N(C)Cc2ccccc2)O1)n1cc(C#Cc2cccc3ccccc23)nn1
inactive: all assays above

CC(C)CC#Cc1cn([C@H](C)C[C@@H]2CC[C@H]([C@@H](C)C(=O)N(C)Cc3ccccc3)O2)nn1
inactive: all assays above

CC(C)NC(=O)[C@H](C)C1CCC(C[C@@H](C)n2cc(C#CCNC(=O)OCc3ccccc3)nn2)O1 (single isomer, unassigned)
inactive: all assays above

CCC(=O)OCC#Cc1cn([C@H](C)CC2CCC([C@@H](C)C(=O)N(CC)CC)O2)nn1 (single isomer, unassigned)
inactive: all assays above

CCCNC(=O)NCC#Cc1cn([C@H](C)CC2CCC([C@@H](C)C(=O)N3CCN(CC4CCCO4)CC3)O2)nn1 (single isomer, unassigned)
inactive: all assays above

C[C@H](C[C@@H]1CC[C@H]([C@@H](C)C(=O)N(C)Cc2ccccc2)O1)n1cc(C#Cc2ccccc2)nn1
inactive: all assays above

CCN(CC)C(=O)[C@H](C)[C@H]1CC[C@@H](C[C@@H](C)n2cc(C#Cc3ccc(OC)cc3)nn2)O1
inactive: all assays above

Cc1cccc(NC(=O)NCC#Cc2cn([C@H](C)CC3CCC([C@@H](C)C(=O)N(C)Cc4ccccc4)O3)nn2)c1 (single isomer, unassigned)
inactive: all assays above

CC(C)NC(=O)[C@H](C)[C@H]1CC[C@@H](C[C@@H](C)n2cc(C#Cc3ccccn3)nn2)O1
inactive: all assays above

C[C@H](C[C@@H]1CC[C@H]([C@@H](C)C(=O)N(C)Cc2ccccc2)O1)n1cc(C#CC2=CCCCC2)nn1
inactive: all assays above

C[C@H](C[C@@H]1CC[C@H]([C@@H](C)C(=O)N2CCN(CC3CCCO3)CC2)O1)n1cc(C#CCc2ccccc2)nn1 (some centres not stated)
inactive: all assays above

COc1ccc(OCC#Cc2cn([C@H](C)C[C@@H]3CC[C@H]([C@@H](C)C(=O)NC(C)C)O3)nn2)cc1
inactive: all assays above

COc1cccc(OCC#Cc2cn([C@H](C)C[C@@H]3CC[C@H]([C@@H](C)C(=O)N4CCN(CC5CCCO5)CC4)O3)nn2)c1OC (some centres not stated)
inactive: all assays above

CC(C)NC(=O)[C@H](C)[C@H]1CCC(C[C@@H](C)n2cc(C#Cc3ccccc3[N+](=O)[O-])nn2)O1 (single isomer, unassigned)
inactive: all assays above

C[C@H](C[C@@H]1CC[C@H]([C@@H](C)C(=O)N2CCN(CC3CCCO3)CC2)O1)n1cc(C#Cc2ccccc2)nn1 (some centres not stated)
inactive: all assays above

COc1ccc(OCC#Cc2cn([C@H](C)C[C@@H]3CC[C@H]([C@@H](C)C(=O)N4CCCC4)O3)nn2)cc1
inactive: all assays above
